Laboratory results as given in ChEMBL document CHEMBL1127343, “"Glycylcyclines". 3. 9-Aminodoxycyclinecarboxamides” (1994).
In brackets after ≈: the same amount, converted by molar mass. Where a SMILES comes first, the peptide text is derived from it. The star is where a group is joined. X1 = C[C@H]1c2ccc(N*)c(O)c2C(=O)C2=C(O)[C@]3(O)C(O)=C(C(N)=O)C(=O)[C@@H](N(C)C)C3[C@@H](O)C21

Tests used:
Format in all cases: functional
Staphylococcus aureus [1] = assay: In vitro antibacterial activity was measured on gram positive bacteria Staphylococcus aureus smith cell lines
Method in brief: (§1)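 MIC by agar dilution on Mueller-Hinton II agar; inoculum (1–5) × 10^5 CFU/mL; antibiotic range 32–0.004 μg/mL; plates incubated 18 h at 35 °C in forced-air incubator. MIC taken as lowest concentration inhibiting growth. Tetracycline, minocycline and doxycycline run as standards in each assay.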

Staphylococcus aureus [2] = assay: In vitro antibacterial activity was measured on gram positive bacteria Staphylococcus aureus UBMS 90-3 sensitive cell lines; method in brief: as §1
Escherichia coli [3] = assay: In vitro antibacterial activity was measured on gram negative bacteria Escherichia coli UBMS 88-1 tet-B(efflux resistance) cell lines
Escherichia coli [4] = assay: In vitro antibacterial activity was measured on gram negative bacteria Escherichia coli UBMS 90-4 tet-M (ribosomal protection) cell lines
Method in brief: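 Agar dilution MIC on Mueller-Hinton II agar. Inoculum (1–5) × 10^5 CFU/mL, drug range 32–0.004 μg/mL. Plates incubated 18 h at 35 °C in a forced-air incubator. MIC is the lowest concentration that inhibits growth. The strain panel covered tetracycline-sensitive and -resistant strains. Tetracycline, minocycline and doxycycline were run as standards in each assay.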

Escherichia coli [5] = assay: In vitro antibacterial activity was measured on gram negative bacteria Escherichia coli UBMS 90-5 sensitive cell lines; method in brief: as §1
Staphylococcus aureus [6] = assay: In vitro antibacterial activity was measured on gram positive bacteria Staphylococcus aureus UBMS 90-1 tet-M (ribosomal protection) cell lines; method in brief: as §1
Staphylococcus aureus [7] = assay: In vitro antibacterial activity was measured on gram positive bacteria Staphylococcus aureus UBMS 88-7 tet-k(efflux resistance) cell lines
Escherichia coli [8] = assay: In vitro antibacterial activity was measured on gram negative bacteria Escherichia coli J3272 tet-C(efflux resistance) cell lines
Escherichia coli [9] = assay: In vitro antibacterial activity was measured on gram negative bacteria Escherichia coli PRP-1 tet-a(efflux resistance) cell lines

Row | Compound | MIC (Staphylococcus aureus [1]) | MIC (Staphylococcus aureus [2]) | MIC (Escherichia coli [3]) | MIC (Escherichia coli [4]) | MIC (Escherichia coli [5]) | MIC (Staphylococcus aureus [6]) | MIC (Staphylococcus aureus [7]) | MIC (Escherichia coli [8]) | MIC (Escherichia coli [9])
1 | CC(C)C(=O)Nc1ccc2c(c1O)C(=O)C1=C(O)[C@]3(O)C(O)=C(C(N)=O)C(=O)[C@@H](N(C)C)C3[C@@H](O)C1[C@H]2C (stereo partly drawn) | 1 µg/mL (≈ 1.89 µM) | 0.5 µg/mL (≈ 0.944 µM) | 16 µg/mL (≈ 30.2 µM) | > 32 µg/mL | > 32 µg/mL | > 32 µg/mL |  |  | 
2 | CC(C)C[C@H](NC(=O)[C@@H](N)CC(C)C)C(=O)Nc1ccc2c(c1O)C(=O)C1=C(O)[C@]3(O)C(O)=C(C(N)=O)C(=O)[C@@H](N(C)C)C3[C@@H](O)C1[C@H]2C (stereo partly drawn) | 8 µg/mL (≈ 11.7 µM) | 4 µg/mL (≈ 5.83 µM) |  | > 32 µg/mL | > 32 µg/mL | 4 µg/mL (≈ 5.83 µM) | 32 µg/mL (≈ 46.7 µM) |  | 
3 | CN(C)c1ccc(O)c2c1CC1C[C@H]3[C@H](N(C)C)C(=O)C(C(N)=O)=C(O)[C@@]3(O)C(=O)C1=C2O (stereo partly drawn) | 0.12 µg/mL (≈ 0.262 µM) | 0.06 µg/mL (≈ 0.131 µM) |  | > 32 µg/mL | 1 µg/mL (≈ 2.19 µM) | 4 µg/mL (≈ 8.74 µM) |  |  | 
4 | C[C@H]1c2ccc(NC(=O)[C@@H](N)CCCCN)c(O)c2C(=O)C2=C(O)[C@]3(O)C(O)=C(C(N)=O)C(=O)[C@@H](N(C)C)C3[C@@H](O)C21 (stereo partly drawn) | > 32 µg/mL | > 32 µg/mL |  | > 32 µg/mL | > 32 µg/mL | > 32 µg/mL | 16 µg/mL (≈ 27.2 µM) |  | 
5 | C[C@H]1c2ccc(NC(=O)[C@@H](N)CCC(=O)O)c(O)c2C(=O)C2=C(O)[C@]3(O)C(O)=C(C(N)=O)C(=O)[C@@H](N(C)C)C3[C@@H](O)C21 (stereo partly drawn) | > 32 µg/mL | 32 µg/mL (≈ 54.4 µM) |  | > 32 µg/mL | > 32 µg/mL | > 32 µg/mL |  |  | 
6 | C[C@H]1c2ccc(NC(=O)[C@H](Cc3ccccc3)N(C)C)c(O)c2C(=O)C2=C(O)[C@]3(O)C(O)=C(C(N)=O)C(=O)[C@@H](N(C)C)C3[C@@H](O)C21 (stereo partly drawn) | 4 µg/mL (≈ 6.3 µM) | 1 µg/mL (≈ 1.58 µM) |  | 16 µg/mL (≈ 25.2 µM) | 32 µg/mL (≈ 50.4 µM) | 2 µg/mL (≈ 3.15 µM) |  |  | 
7 | CC(C)C[C@@H](N)C(=O)Nc1ccc2c(c1O)C(=O)C1=C(O)[C@]3(O)C(O)=C(C(N)=O)C(=O)[C@@H](N(C)C)C3[C@@H](O)C1[C@H]2C (stereo partly drawn) | 2 µg/mL (≈ 3.49 µM) | 2 µg/mL (≈ 3.49 µM) |  | 4 µg/mL (≈ 6.99 µM) | 8 µg/mL (≈ 14 µM) | > 32 µg/mL | 16 µg/mL (≈ 27.9 µM) | 16 µg/mL (≈ 27.9 µM) | 
8 | CC(=O)Nc1ccc2c(c1O)C(=O)C1=C(O)[C@]3(O)C(O)=C(C(N)=O)C(=O)[C@@H](N(C)C)C3[C@@H](O)C1[C@H]2C (stereo partly drawn) | 0.5 µg/mL (≈ 0.997 µM) | 0.25 µg cm··-2 |  | 32 µg/mL (≈ 63.8 µM) | 8 µg/mL (≈ 16 µM) | > 32 µg/mL |  |  | 
9 | C[C@H]1c2ccc(NC(=O)[C@@H](N)Cc3c[nH]c4ccccc34)c(O)c2C(=O)C2=C(O)[C@]3(O)C(O)=C(C(N)=O)C(=O)[C@@H](N(C)C)C3[C@@H](O)C21 (stereo partly drawn) | 1 µg/mL (≈ 1.55 µM) | 2 µg/mL (≈ 3.1 µM) |  | 4 µg/mL (≈ 6.2 µM) | 8 µg/mL (≈ 12.4 µM) | 4 µg/mL (≈ 6.2 µM) | 16 µg/mL (≈ 24.8 µM) | 32 µg/mL (≈ 49.6 µM) | 16 µg/mL (≈ 24.8 µM)
10 | C[C@H]1c2ccc(NC(=O)[C@@H](N)CCC(N)=O)c(O)c2C(=O)C2=C(O)[C@]3(O)C(O)=C(C(N)=O)C(=O)[C@@H](N(C)C)C3[C@@H](O)C21 (stereo partly drawn) | 4 µg/mL (≈ 6.81 µM) | 1 µg/mL (≈ 1.7 µM) |  | > 32 µg/mL | 16 µg/mL (≈ 27.2 µM) | > 32 µg/mL | 32 µg/mL (≈ 54.5 µM) |  | 
11 | CC(C)C[C@H](NC(=O)CN)C(=O)Nc1ccc2c(c1O)C(=O)C1=C(O)[C@]3(O)C(O)=C(C(N)=O)C(=O)[C@@H](N(C)C)C3[C@@H](O)C1[C@H]2C (stereo partly drawn) | 16 µg/mL (≈ 25.4 µM) | > 32 µg/mL |  | > 32 µg/mL | > 32 µg/mL | > 32 µg/mL |  |  | 
12 | CC(C)C[C@@H](N)C(=O)Nc1ccc2c(c1O)C(=O)C1=C(O)[C@]3(O)C(O)=C(C(N)=O)C(=O)[C@@H](N(C)C)C3CC1C2 (stereo partly drawn) | 8 µg/mL (≈ 14.7 µM) | 8 µg/mL (≈ 14.7 µM) |  | 8 µg/mL (≈ 14.7 µM) | 8 µg/mL (≈ 14.7 µM) | 16 µg/mL (≈ 29.5 µM) |  |  | 
13 | CNCC(=O)Nc1ccc2c(c1O)C(=O)C1=C(O)[C@]3(O)C(O)=C(C(N)=O)C(=O)[C@@H](N(C)C)C3[C@@H](O)C1[C@H]2C (stereo partly drawn) | 8 µg/mL (≈ 15.1 µM) | 4 µg/mL (≈ 7.54 µM) |  | 4 µg/mL (≈ 7.54 µM) | 8 µg/mL (≈ 15.1 µM) | 8 µg/mL (≈ 15.1 µM) | > 32 µg/mL | > 32 µg/mL | > 32 µg/mL
14 | CCCCNCC(=O)Nc1ccc2c(c1O)C(=O)C1=C(O)[C@]3(O)C(O)=C(C(N)=O)C(=O)[C@@H](N(C)C)C3[C@@H](O)C1[C@H]2C (stereo partly drawn) | 0.5 µg/mL (≈ 0.873 µM) | 0.25 µg/mL (≈ 0.437 µM) |  | 1 µg/mL (≈ 1.75 µM) | 0.5 µg/mL (≈ 0.873 µM) | 4 µg/mL (≈ 6.99 µM) | 8 µg/mL (≈ 14 µM) |  | 4 µg/mL (≈ 6.99 µM)
15 | COC(=O)Nc1ccc2c(c1O)C(=O)C1=C(O)[C@]3(O)C(O)=C(C(N)=O)C(=O)[C@@H](N(C)C)C3[C@@H](O)C1[C@H]2C (stereo partly drawn) | 0.06 µg/mL (≈ 0.116 µM) | 0.06 µg/mL (≈ 0.116 µM) |  | > 32 µg/mL | > 32 µg/mL | 16 µg/mL (≈ 30.9 µM) | 4 µg/mL (≈ 7.73 µM) |  | 
16 | CCCCCCCCCC(=O)Nc1ccc2c(c1O)C(=O)C1=C(O)[C@]3(O)C(O)=C(C(N)=O)C(=O)[C@@H](N(C)C)C3[C@@H](O)C1[C@H]2C (stereo partly drawn) | > 32 µg/mL | 16 µg/mL (≈ 26.1 µM) |  | > 32 µg/mL | > 32 µg/mL | > 32 µg/mL |  |  | 
17 | C[C@H]1c2ccc(NC(=O)CN)c(O)c2C(=O)C2=C(O)[C@]3(O)C(O)=C(C(N)=O)C(=O)[C@@H](N(C)C)C3[C@@H](O)C21 (stereo partly drawn) | 8 µg/mL (≈ 15.5 µM) | 4 µg/mL (≈ 7.74 µM) |  | 8 µg/mL (≈ 15.5 µM) | 8 µg/mL (≈ 15.5 µM) | 16 µg/mL (≈ 31 µM) | > 32 µg/mL | > 32 µg/mL | > 32 µg/mL
18 | C[C@H]1c2ccc(NC(=O)CN3CCCCC3)c(O)c2C(=O)C2=C(O)[C@]3(O)C(O)=C(C(N)=O)C(=O)[C@@H](N(C)C)C3[C@@H](O)C21 (stereo partly drawn) | 0.25 µg/mL (≈ 0.428 µM) | 0.12 µg/mL (≈ 0.205 µM) |  | 1 µg/mL (≈ 1.71 µM) | 0.5 µg/mL (≈ 0.855 µM) | 1 µg/mL (≈ 1.71 µM) |  |  | 2 µg/mL (≈ 3.42 µM)
19 | C[C@H]1c2cccc(O)c2C(=O)C2=C(O)[C@]3(O)C(O)=C(C(N)=O)C(=O)[C@@H](N(C)C)[C@@H]3[C@@H](O)C21 (stereo partly drawn) | 0.12 µg/mL (≈ 0.27 µM) | 0.12 µg/mL (≈ 0.27 µM) | 32 µg/mL (≈ 72 µM) | > 32 µg/mL | 1 µg/mL (≈ 2.25 µM) | 8 µg/mL (≈ 18 µM) |  | 16 µg/mL (≈ 36 µM) | 16 µg/mL (≈ 36 µM)
20 | CC(C)C[C@H](N)C(=O)NCC(=O)Nc1ccc2c(c1O)C(=O)C1=C(O)[C@]3(O)C(O)=C(C(N)=O)C(=O)[C@@H](N(C)C)C3[C@@H](O)C1[C@H]2C (stereo partly drawn) | 16 µg/mL (≈ 25.4 µM) | > 32 µg/mL |  | > 32 µg/mL | > 32 µg/mL | > 32 µg/mL |  |  | 
21 | C[C@H]1c2ccc(NC=O)c(O)c2C(=O)C2=C(O)[C@]3(O)C(O)=C(C(N)=O)C(=O)[C@@H](N(C)C)C3[C@@H](O)C21 (stereo partly drawn) | 0.12 µg/mL (≈ 0.246 µM) | 0.12 µg/mL (≈ 0.246 µM) |  | > 32 µg/mL | 2 µg/mL (≈ 4.1 µM) | > 32 µg/mL |  |  | 
22 | C[C@H]1c2ccc(NC(=O)CN3CCCC3)c(O)c2C(=O)C2=C(O)[C@]3(O)C(O)=C(C(N)=O)C(=O)[C@@H](N(C)C)C3[C@@H](O)C21 (stereo partly drawn) | 0.5 µg/mL (≈ 0.876 µM) | 0.25 µg/mL (≈ 0.438 µM) |  | 0.25 µg/mL (≈ 0.438 µM) | 0.5 µg/mL (≈ 0.876 µM) | 1 µg/mL (≈ 1.75 µM) | 4 µg/mL (≈ 7.01 µM) | 1 µg/mL (≈ 1.75 µM) | 2 µg/mL (≈ 3.51 µM)
23 | CC(C)C[C@H](NC(=O)[C@H](CC(C)C)NC(=O)[C@H](CC(C)C)NC(=O)[C@@H](N)CC(C)C)C(=O)Nc1ccc2c(c1O)C(=O)C1=C(O)[C@]3(O)C(O)=C(C(N)=O)C(=O)[C@@H](N(C)C)C3[C@@H](O)C1[C@H]2C (stereo partly drawn) (H-LLLL-X1) | 16 µg/mL (≈ 17.5 µM) | 32 µg/mL (≈ 35.1 µM) |  | > 32 µg/mL | > 32 µg/mL | > 32 µg/mL |  |  | 
24 | CN(C)[C@@H]1C(O)=C(C(N)=O)C(=O)[C@@]2(O)C(O)=C3C(=O)c4c(O)cccc4C[C@H]3C[C@@H]12 [SANCYCLINE] | 0.25 µg/mL (≈ 0.603 µM) | 0.25 µg/mL (≈ 0.603 µM) |  | 16 µg/mL (≈ 38.6 µM) | 2 µg/mL (≈ 4.83 µM) | 2 µg/mL (≈ 4.83 µM) | 4 µg/mL (≈ 9.65 µM) | 4 µg/mL (≈ 9.65 µM) | 8 µg/mL (≈ 19.3 µM)
